UCH37 inh – human UCH37 deubiquitinating enzyme inhibition; Q9Y5K5; purified proteasome/UCH37, Ub-AMC cleavage fluorescence; inhibition, % (test concentration not listed); 330,000 compounds, 0.33% hits;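 active means mean inhibition over replicate wells above about 20%, limit read from the data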;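 further: 0% = compound-free wells with enzyme and 100% = wells lacking proteasome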
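Material: human UCH37 enzyme supplied as purified proteasome complex. Measure: % inhibition of Ub-AMC cleavage fluorescence. Medium: pH 7.4 Tris-HCl (50 mM) with ovalbumin, ATP-MgCl2, DTT. Times: 30 min preincubation with enzyme, 25 min cleavage at room temperature. Detection: AMC fluorescence intensity at 355/460 nm.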
DAGLB inh – blocks human DAGLB lipase activity; HEK293T DAGLB membrane lysate, EnzChek fluorogenic substrate; inhibition, % at 5.17 µM; 340,000 compounds, 0.059% hits; in the data active means inhibition above about 34%;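 further: 0% = enzyme with vehicle and 100% = wells lacking enzyme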
Target sequence (Q8NCG7 whole entry, looked up): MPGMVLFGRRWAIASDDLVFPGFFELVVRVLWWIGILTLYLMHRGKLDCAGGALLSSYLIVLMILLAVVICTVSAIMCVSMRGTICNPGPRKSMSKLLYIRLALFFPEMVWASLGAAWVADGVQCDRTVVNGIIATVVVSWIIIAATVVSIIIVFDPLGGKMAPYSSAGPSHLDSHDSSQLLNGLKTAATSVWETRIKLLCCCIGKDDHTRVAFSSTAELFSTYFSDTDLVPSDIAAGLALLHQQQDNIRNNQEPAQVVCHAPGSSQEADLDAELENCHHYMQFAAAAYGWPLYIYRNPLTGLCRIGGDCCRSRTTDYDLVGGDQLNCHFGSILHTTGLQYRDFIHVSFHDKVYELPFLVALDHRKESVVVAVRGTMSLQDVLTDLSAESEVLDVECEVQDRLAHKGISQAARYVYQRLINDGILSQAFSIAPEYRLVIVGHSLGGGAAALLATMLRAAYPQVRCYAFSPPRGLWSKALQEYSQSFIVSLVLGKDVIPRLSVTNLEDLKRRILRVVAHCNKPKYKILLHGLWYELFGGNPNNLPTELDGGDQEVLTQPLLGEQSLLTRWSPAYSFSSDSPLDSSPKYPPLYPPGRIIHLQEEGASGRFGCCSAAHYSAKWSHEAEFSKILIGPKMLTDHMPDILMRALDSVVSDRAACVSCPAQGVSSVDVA
Fh CTSL1 inh – counter-screen for PFM18AAP inhibitors: inhibitors of F. hepatica cathepsin L1. inhibition, % at 5.96 µM. AID 1906. recombinant F. hepatica cathepsin L1, Z-Leu-Arg-MCA fluorescence. 300,000 compounds, 0.49% hits;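 active means inhibition above the mean of all tested compounds plus 3 SD, set per screening campaign, cut at about 17% in these data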;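 further: 0% = plate median of test compound wells and 100% = 1 µM Z-Phe-Ala-diazomethylketone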
MT1-MMP act inh – MT1-MMP (human) activation inhibition | 360,000 compounds, 0.061% hits | P50281 | HT1080 RFP-PRO-GFP cells, GFP/RFP ratio fluorescence, overnight; percent of plate control window, DMSO zero | GFP/RFP ratio change, % at 20 µM | AID 651647;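 active means GFP/RFP ratio change of at least 30% with cell ATP level not reduced by more than half and red fluorescence within 50% of control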
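Compound: 20 µM single dose, 1% DMSO / System: HT1080 RFP-PRO-GFP cells / Controls: DMSO and RFP-L50D-GFP cell wells / Read-out basis: GFP/RFP fluorescence ratio / Schedule: overnight compound exposure at 37 °C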
NRP1-CendR mod – alters CendR peptide binding to human NRP-1 | AID 602438 | 360,000 compounds, 0.85% hits | O14786 | inhibition, % at 25 µM | FAM-RPARPAR peptide binding to NRP-1, fluorescence polarization;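 active means inhibition or corrected inhibition above about 18%, plus a signal ratio from 0.5 to 1.5, limit read from the data, passing the limit was not always enough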
Active calls of the source: *; / = no result shown. Compounds with a hit are over-represented: about 1.5% of the library has one in this group of screens.

SMILES | UCH37 inh | DAGLB inh | Fh CTSL1 inh | MT1-MMP act inh | NRP1-CendR mod
O=C(CN(c1cccc([N+](=O)[O-])c1)S(=O)(=O)c1ccccc1)N(Cc1ccccc1)Cc1ccccc1 | 3 | -3 | 18* | -4 | 7
Cc1ccccc1-n1ncc2c1CC(C)(C)CC2NC(=O)CSc1ccncc1 (stereo not drawn) | 4 | 2 | 5 | 2 | -1
COC(=O)CCC(=O)OC1(C)C(=O)C=C2C=C(C3CC3)N(Cc3ccc(OC)cc3)C=C2C1=O (stereo not drawn) | 0 | -1 | -1 | 0 | 8
Cc1ccc(S(=O)(=O)N2CCOCC2)cc1NC(=O)Cn1cc(C(F)(F)F)cc(Cl)c1=O | -1 | -3 | 0 | 4 | -6
CC(=NNC(=O)c1ccc(Br)o1)c1ccncc1 | -13 | / | / | / | /
CC(=NN1CCN(c2ccc(Cl)cc2)CC1)c1cccs1 | 0 | / | / | / | /
Cc1[nH]c(=O)c(C#N)c(C)c1Cl | -24 | 1 | 0 | 1 | 26*
COc1ccc(-c2cc(C(=O)N3CCc4ccccc4C3)no2)cc1 | 3 | -3 | 3 | -2 | -2
O=C(O)CS(=O)(=O)c1ccc(C(F)(F)F)cn1 | 5 | -2 | -3 | 0 | 36*
COC(=O)c1sc2nc(C)cc(C)c2c1N | -371 | 0 | -1 | 8 | 12
CCCN(CCC)c1nc(C#N)nc(N(CCC)CCC)n1 | 1 | -3 | 18* | -1 | -6
O=c1c(=Cc2ccc([N+](=O)[O-])cc2)sc2n1CCCN=2 | 4 | / | / | / | /
C=CCn1cc(C=NNc2nc3ccccc3[nH]2)c2ccccc21 | -10 | / | / | / | /
CC(C)CNc1oc(-c2ccco2)nc1C#N | -49 | 0 | 4 | 7 | 22*
COc1cc(/C=N/NC(N)=S)ccc1OC(=O)c1ccc(C)cc1 | / | -1 | 66* | 5 | 12
Cc1cccc(CN2CCN([C@H]3CS(=O)(=O)N[C@@H]3COCc3ccccc3)CC2)c1 | / | / | / | 4 | 26*
Cc1onc(-c2ccccc2Cl)c1C(=O)N1CCOC12CCCCC2 | 0 | -5 | -2 | 2 | 3
COc1ccccc1NC(=S)NNC(=O)c1ccccc1Br | 3 | 2 | -1 | -4 | 21*
Cc1ccc(SCc2cc(=O)[nH]c(N=C(N)Nc3ccccc3Sc3ccccc3)n2)cc1 | 3 | / | / | / | /
O=C(NCC1CC1)C1(S(=O)(=O)c2ccccc2)CC=CC1 | 5 | 0 | -1 | 0 | 21*
CC(=O)O[C@H]1C(=O)[C@@]2(C)[C@H]([C@H](OC(=O)c3ccccc3)[C@]3(O)C[C@H](OC(=O)[C@H](O)C(NC(=O)c4ccccc4)c4ccccc4)C(C)=C1C3(C)C)[C@]1(OC(C)=O)CO[C@@H]1C[C@@H]2O (stereo partly drawn) | 3 | 2 | 9 | -9 | -3
O=C(CN1CCCCCC1)NN=Cc1ccc(Cl)c(Cl)c1 | 8 | / | / | / | /
COc1cc(C=NNC(=O)c2ccc(N3CCCC3=O)cc2)ccc1O | 9 | / | / | / | /
O=C(NN=Cc1ccc(O)cc1O)NC12CC3CC(CC(C3)C1)C2 | -1 | / | / | / | /
COc1ccc(NC(=O)c2c(N)no[n+]2[O-])cc1 | 6 | 0 | 3 | -3 | -2
SMILES | UCH37 inh | DAGLB inh | Fh CTSL1 inh | MT1-MMP act inh | NRP1-CendR mod
O=C(NN=C/C(Cl)=C/c1ccc([N+](=O)[O-])cc1)C(=O)Nc1ccc(C(=O)O)cc1 | 17 | / | / | / | /
CN(C)c1ccc(/C=N/NC(N)=S)cc1[N+](=O)[O-] | / | 5 | 19* | 13 | -4
Cc1ccc(S(=O)(=O)NN=CC(C)(C)CO)cc1 | 2 | / | / | / | /
CC(=O)N1CCSc2ccc(S(=O)(=O)Nc3ccc(C)cc3)cc21 | 3 | 1 | 4 | 2 | 22*
COC(C[C@H]1O[C@H]1[C@@H](O)[C@H](C)OCc1ccccc1)OC | 0 | -2 | / | 8 | 1
CCOCCCNC(=O)C(NC(=O)CNC(C)=O)c1ccc(Cl)cc1 (stereo not drawn) | 2 | 0 | 4 | -6 | 24*
Nc1nnc(SCc2ccc(Cl)cc2)s1 | 2 | 2 | 2 | 8 | 26*
CCOC(=O)CC(C)=NNC(=O)CNc1cccc(Cl)c1C | -1 | / | / | / | /
O=C(c1ccc(F)cc1)C(CN1CCOCC1)c1ccccc1 (stereo not drawn) | 5 | 19 | 0 | 12 | 27*
CC(=O)NCC1COc2ccccc2O1 (stereo not drawn) | 3 | 0 | -11 | -1 | -2
Cc1ccc(-c2nn(-c3ccccc3)cc2NC(=O)CCl)cc1 | 7 | -2 | 82* | -4 | -4
CCN(CC)C(=O)c1cccc2nc3ccccc3nc12 | 9 | -1 | -4 | -2 | 1
O=C(Nc1cccc(S(=O)(=O)N2CCOCC2)c1)C1=NN(c2ccccc2)C(=O)CC1 | 4 | -1 | -4 | 6 | 27*
COc1ccc(CCNC(=O)Nc2nc(C(N)C3CCCCC3)cs2)cc1OC (stereo not drawn) | / | / | / | -3 | 17*
COC(=O)CCC(=O)OC1(C)C(=O)C=C2C=C(C3CC3)N(C(CO)CO)C=C2C1=O (stereo not drawn) | 3 | -1 | 4 | 6 | 27*
CCOC(=O)C(=NNc1cc(Cl)ccc1Cl)N1CCN(C)CC1 | 5 | / | / | / | /
CC(=O)C1CCCN(C(=O)c2ccc3nc(Cc4cccc(Cl)c4)oc3c2)C1 (stereo not drawn) | 4 | -1 | 2 | 3 | 10
Cc1cccc(NS(=O)(=O)c2cc3c(cc2C)N(C)CCO3)c1 | 4 | 2 | 65* | 8 | -3
O=C(O)CC1S/C(=N/N=C/c2ccccn2)NC1=O (stereo not drawn) | / | 0 | -1 | -3 | 6
CCOC(=O)Cn1c(=NC(=O)c2ccc([N+](=O)[O-])s2)sc2ccccc21 | -8 | 1 | 3 | -37 | 56*
CN1/C(=C\C=N\O)C(C)(C)c2ccccc21 | / | 1 | 2 | 3 | -2
CCOC(=O)C1=C[C@@H](C(C)(C)C)N(S(=O)(=O)c2ccc([N+](=O)[O-])cc2)[C@H]1c1ccccc1 | / | / | / | -8 | 23*
CCOC(=O)c1c(C)[nH]c(C)c1S(=O)(=O)NCC1CCN(Cc2cccc(Cl)c2)CC1 | 5 | -2 | 2 | 1 | 6
CCc1cc(Cn2nc(C(=O)O)cc2-c2ccccc2)on1 | 22* | 1 | -1 | 3 | 2
Cc1cc(=O)[nH]c(Nc2ccc(N(C)C)cc2)n1 | 2 | -4 | 3 | -2 | 9
C=CCN(CC=C)C(=O)C1CC(=O)N(c2ccc(Br)cc2)C1 (stereo not drawn) | 3 | -2 | -1 | -2 | 30*
Cc1[nH][nH]c(=O)c1C(c1ccc(-c2ccc(C(=O)O)cc2)o1)c1c(C)[nH][nH]c1=O | 23* | -3 | / | -4 | -18
Cc1cccc(CN2CCN(C3CN(Cc4cn(Cc5ccc(Cl)cc5)nn4)S(=O)(=O)C3)CC2)c1 (stereo not drawn) | / | / | / | 2 | 4

High-throughput results (PubChem BioAssay)
